# Source: PubChem BioAssay (The Scripps Research Institute Molecular Screening Center)
# rCAG RNA binder: r(CAG) repeat RNA binding; inhibition, % at 3 µM; 1.3% of 370,000 active; TO-PRO-1 dye displacement fluorescence;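 active = inhibition above the plate cutoff, the mean of all test compounds on that plate plus 3 SD, cut at about 35% in these data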;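 also: 0% = DMSO alone and 100% = 100 µM mitoxantrone as full dye displacement; higher means more dye released from RNA so lower well fluorescence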
# mABHD4 FP: ABHD4 (mouse) inhibition, primary FP screen. Q8VD66. purified mABHD4, FP-Rh probe fluorescence polarization. inhibition, % at 8.92 µM. 0.54% of 370,000 active;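 active = inhibition exceeding the mean over every tested compound plus 3 SD, cut at about 30% in these data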;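 also: 0% = plate median of compound wells and 100% = S159A mutant with DMSO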
# Target sequence (Q8VD66 whole entry, looked up): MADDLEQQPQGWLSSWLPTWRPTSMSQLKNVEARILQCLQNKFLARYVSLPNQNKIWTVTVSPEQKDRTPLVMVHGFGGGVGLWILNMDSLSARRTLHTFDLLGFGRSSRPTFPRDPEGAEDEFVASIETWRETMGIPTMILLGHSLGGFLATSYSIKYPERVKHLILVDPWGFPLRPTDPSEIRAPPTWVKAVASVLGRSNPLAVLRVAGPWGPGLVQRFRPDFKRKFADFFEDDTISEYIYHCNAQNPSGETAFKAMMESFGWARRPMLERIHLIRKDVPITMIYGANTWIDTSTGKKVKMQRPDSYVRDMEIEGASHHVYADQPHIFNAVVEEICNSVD
#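 Doses – 8.92 µM, single dose · Material – wild-type mouse ABHD4 protein · Replication – single well per compound (singlicate) · Measure – percent inhibition of probe binding, normalized to plate controls · Schedule – 45 min compound pre-incubation plus 60 min probe step, 25 °C · Detection – fluorescence polarization with parallel and perpendicular emission, 525/598 nm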
# PRMT1 FP inh: blocks human protein arginine methyltransferase 1; inhibition, % at 2.79 µM; recombinant PRMT1, activity-based probe fluorescence polarization; 1.3% of 370,000 active; AID 652257; Q99873;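 active = inhibition above about 21% made by adding two undisclosed values, limit read from the data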
# SIAE primary: blocks human sialic acid acetylesterase | inhibition, % at 9.66 µM | SIAE FP-Rh probe binding, fluorescence polarization | 0.69% of 370,000 active | Q9HAT2;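 active = inhibition above a cutoff: mean of compounds within the control limits plus 3 SD of those, cut at about 17% in these data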;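 also: 0% = plate median of compound wells and 100% = probe without SIAE protein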
# HTRA1 inh: HTRA1 (human) protease inhibition; inhibition, % at 5.96 µM; 0.5% of 340,000 active; recombinant HTRA1, FP-rhodamine activity-based probe, fluorescence polarization; Q92743; in the data active = inhibition above about 36%;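 also: 0% = enzyme with DMSO and 100% = wells lacking enzyme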
# rCAG bind conf: r(CAG) RNA repeat binding, confirmation | TO-PRO-1 dye displacement fluorescence | inhibition, % at 3 µM | 70% of 4,300 active | shares compounds with rCAG RNA binder;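 active = inhibition above a per-plate cutoff, the mean inhibition of sample wells plus 3 SD, cut at about 35% in these data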;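 also: loss of TO-PRO-1 fluorescence as compound displaces dye from 1x1 AA loop RNA; 0% = DMSO only wells and 100% = 100 µM mitoxantrone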
# DNA CAG counter: DNA CAG dye complex inhibition counter-screen; inhibition, % at 3 µM; shares compounds with rCAG RNA binder; d(CAG) DNA oligo TO-PRO-1 dye displacement, fluorescence; 94% of 4,300 active;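 active = inhibition above its plate's cutoff, the mean test-well inhibition plus 3 SD, cut at about 4.8% in these data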;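 also: 0% = DNA dye mix with DMSO and 100% = 100 µM mitoxantrone; hits displace the dye from DNA and so lower well fluorescence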
# * marks the source's active call; other numbers are inactive results; . = no result shown. Most compounds without a hit are left out; they make up all but 3.3% or so of the library.
SMILES,rCAG RNA binder,mABHD4 FP,PRMT1 FP inh,SIAE primary,HTRA1 inh,rCAG bind conf,DNA CAG counter
O=C(CNC(=O)C(c1ccccc1)c1ccccc1)N/N=C\c1ccc(C(=O)O)cc1,8,0,3,3,-3,.,.
Cc1cccc(N2C(=O)C(O)=C(C(=O)c3cccs3)C2c2ccc(C(C)C)cc2)n1 (stereo unspecified),48*,-4,0,-6,3,39*,11*
Fc1ccccc1-c1n[nH]c(=S)n1N=Cc1ccc(-c2ccccc2)cc1,60*,-1,2,6,.,48*,14*
NC(=O)c1ccccc1NS(=O)(=O)c1ccc(F)cc1,3,3,-3,-5,3,.,.
COc1cc(/C=C2\SC(=O)N(CC(=O)Nc3cccc(C)c3)C2=O)ccc1OC(C)C(=O)O (stereo unspecified),54*,6,5,-6,-10,44*,14*
CC(/C=C1\SC(=S)N(NC(=O)c2cccc(O)c2)C1=O)=C\c1ccccc1,40*,-57,-1,-39,-42,26,12*
CC(C)(C)OC(=O)NCC(=O)NNC(=O)C(C(=O)OCc1ccccc1)c1ccccc1 (stereo unspecified),-6,-1,0,8,1,.,.
O=[N+]([O-])c1ccc(Cl)c2cccnc12,-3,-7,-2,4,1,.,.
O=C(CCc1ccccc1)Nc1cc(NC(=O)CCc2ccccc2)cc(C(=O)O)c1,40*,-1,1,2,-15,27,4
COc1cc(-c2cc(-c3ccccc3)nc(SCC(=O)O)c2C#N)cc(OC)c1OC,41*,-1,-3,-10,-18,50*,17*
O=C(O)CCn1cc(/C=C\C(=O)c2ccc(Cl)cc2)c(-c2cccc(Br)c2)n1,63*,-18,2,-15,-30,82*,45*
Cc1cc(N2C(=O)C(O)=C(C(=O)c3ccco3)C2c2ccc(O)cc2)no1 (stereo unspecified),3,8,0,1,2,.,.
O=C(O)c1cccc(NC(CNS(=O)(=O)c2ccc(Cl)cc2)c2ccccc2)c1 (stereo unspecified),43*,2,6,-5,-19,37*,11*
O=C(O)CCC(=O)Nc1sc2c(c1C(=O)Nc1cccc3ccccc13)CCCCC2,43*,12,24*,12,20,28,15*
O=C(Nc1ccc(C(=O)O)cc1)/C(=C\c1ccco1)NC(=O)c1ccccc1Cl,43*,7,12,1,4,6,2
Fc1ccc(-c2n[nH]c(=S)n2N=Cc2cccc(OCc3ccccc3)c2)cc1,58*,0,9,-8,.,51*,18*
CC(C)=CCC/C(C)=C/CNCC(=O)N1c2ccccc2[C@]2(C)C[C@@H]3C(=O)N(C/C=C(\C)CCC=C(C)C)CC(=O)N3[C@H]12,3,7,2,6,.,.,.
COc1ccc(-c2csc(Nc3ccc(S(=O)(=O)Nc4cc(OC)nc(OC)n4)cc3)n2)cc1,90*,27,-2,13,2,90*,57*
COc1cccc(C(C(=O)NC2CCCC2)N(C(=O)c2csnn2)C2CC2)c1 (stereo unspecified),0,-2,-1,1,-6,.,.
CCCc1cc(=O)[nH]c(Nc2ccc(O)cc2)n1,3,2,1,5,8,.,.
COc1ccccc1/C=C/C(=O)NNC(=O)c1cc(C)oc1C,2,2,-1,-18,-1,.,.
COc1cc(C#Cc2c(-c3cncn3C)n(C)c3ccc(-c4cnc(OC)nc4)cc23)cc(OC)c1,74*,-11,2,-20,-127,15,10*
CCCc1cc(=O)[nH]c(Nc2ccc(OC)c(Cl)c2)n1,36*,6,-2,6,-2,9,11*
O=C(O)c1cc(NC(=O)c2cccc(N3C(=O)c4ccccc4C3=O)c2)cc(C(=O)O)c1,8,-5,1,1,6,.,.
CCN(CC)c1nc2ccccc2n(Cc2cccc(OC)c2)c1=O,0,-6,5,1,-19,.,.
SMILES,rCAG RNA binder,mABHD4 FP,PRMT1 FP inh,SIAE primary,HTRA1 inh,rCAG bind conf,DNA CAG counter
COc1cccc(/C=C2\SC(=S)N(NS(=O)(=O)c3ccccc3)C2=O)c1OC,74*,0,3,-6,-12,65*,28*
Cc1onc(-c2c(F)cccc2Cl)c1C(=O)Nc1cc(S(=O)(=O)N2CCCCC2)ccc1O,52*,-39,8,-2,-13,36*,12*
Cc1cc(C)c2nc(N3C(=O)C(O)=C(C(=O)c4ccco4)C3c3ccc(O)cc3)sc2c1 (stereo unspecified),84*,-60,13,-39,-45,81*,43*
Cc1ccc(S(=O)(=O)/N=C2/C=C(C3C(=O)CC(C)(C)CC3=O)C(=O)c3ccccc32)cc1,17,15,16,5,-5,.,.
O=C(CSC1CN(C(c2ccccc2)c2ccccc2)C1)N/N=C/c1ccccc1,4,-3,2,-13,-41,.,.
O=C(CSc1nnc(CNC(=O)c2ccc(F)cc2)o1)NCC1CCCO1 (stereo unspecified),-4,3,4,7,6,.,.
COc1cc(OC)cc(C(=O)Nc2ccc(S(=O)(=O)Nc3cnc4ccccc4n3)cc2)c1,64*,-15,7,-20,.,59*,15*
CC1=C(C(=O)O)N2C(=O)C(NC(=O)c3ccn(C)n3)C2SC1 (stereo unspecified),3,5,6,-1,8,.,.
CC(C)CCN1C(=O)c2ccc(C(=O)Nc3ccc(Br)cc3C(=O)O)cc2C1=O,63*,-27,1,-7,-37,79*,73*
O=C(CSc1nnc(CN2CCOCC2)n1-c1ccc(Cl)cc1)N1CCc2ccccc21,-4,-3,0,3,-2,.,.
CCOC(=O)c1c(-c2ccc3ccccc3c2)csc1NC(=O)CCCC(=O)O,45*,10,0,0,-11,50*,14*
O=C(CSc1nc(O)cc(=O)[nH]1)Nc1ccc2c(c1)CCC2,49*,10,5,-18,-11,12,6.0*
Cc1ccc(S(=O)(=O)N2[C@@H](c3ccc(C(C)(C)C)cc3)C(C(=O)O)=CC[C@H]2c2ccc3c(c2)OCO3)cc1,83*,16,-2,-1,-61,82*,46*
C=CCN(c1ccccc1)S(=O)(=O)c1cccc(C(=O)Nc2nnc(SCC)s2)c1,52*,-14,-2,-5,-3,58*,17*
CC(=O)N(c1ccccc1)c1ccccc1[N+](=O)[O-],-2,-2,-4,1,7,.,.
